From ChEMBL document CHEMBL2177094, “Structure dependence of long-chain [18F]fluorothia fatty acids as myocardial fatty acid oxidation probes” (J Med Chem, 2012)

What was measured:
[1] = system: Liver; test: Drug uptake in overnight fasted Sprague-Dawley rat liver at 0.7 to 1.4 MBq, iv preincubated with POCA for 2 hrs before compound administration measured at 30 mins post treatment; type: ADME, organism-based; settings: in vivo, 0.5 h
How it was run: (§1)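 Female rats fasted overnight, under isoflurane (3.5% induction, 1.5% maintenance). 18F-labelled tracer formulated in 0.5–1.0% BSA/saline, injected via tail vein. Tissues harvested at 30 or 120 min, weighed, gamma-counted, decay-corrected. Uptake expressed as % dose kg/g, i.e. tissue CPM × body wt (kg) × 100 / (tissue wt (g) × dose CPM). POCA groups received 30 mg/kg i.p. 2 h before tracer. n = 5–6.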

[2] = system: Liver; test: Biodistribution in overnight fasted Sprague-Dawley rat liver organic fraction at 0.7 to 1.4 MBq, iv at 30 mins by Folch-type extraction method; type: ADME, organism-based; settings: in vivo, 0.5 h
How it was run: (§2)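 Female Sprague-Dawley rats, fasted overnight, under isoflurane (3.5% induction, 1.5% maintenance). [18F] tracer in 0.5–1.0% BSA/saline was given by tail vein. POCA group: 30 mg/kg i.p. 120 min before tracer. About 0.5 g tissue was homogenized and sonicated in chloroform/methanol (2:1) at 0 °C, then 40% urea and 5% H2SO4 were added and spun 10 min at 1,800 g. Aqueous, organic and pellet fractions were counted as % of total.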

[3] = system: Bone; test: Drug uptake in overnight fasted Sprague-Dawley rat bone at 0.7 to 1.4 MBq, iv at 120 mins; type: ADME, organism-based, Bone element; settings: in vivo, 2 h
How it was run: (§3)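 Overnight-fasted female Sprague-Dawley rats under isoflurane received the [18F] tracer in 0.5–1.0% BSA/saline by tail vein. POCA group: 30 mg/kg i.p. 2 h before tracer. Tissues were excised at 30 or 120 min, weighed and gamma-counted with decay correction. Uptake = % dose kg/g, i.e. CPM tissue × body wt (kg) × 100 / (tissue wt (g) × CPM dose). n = 5–6.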

[4] = system: Heart; test: Drug uptake in overnight fasted Sprague-Dawley rat heart at 9 to 11 MBq, iv at 5 mins by microPET analysis; type: ADME, organism-based; settings: in vivo
How it was run: (§4)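 Female rats fasted overnight, under isoflurane. 18F-labelled tracer (9–11 MBq) given into a tail vein. Dynamic PET acquisition over the upper thorax for 50 min, then a static whole-body scan 55–115 min post-injection. 2–5 rats per tracer.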

[5] = system: Muscle tissue; test: Biodistribution in overnight fasted Sprague-Dawley rat muscle pellet fraction at 0.7 to 1.4 MBq, iv at 30 mins by Folch-type extraction method; type: ADME, organism-based; settings: in vivo, 0.5 h; how it was run: as §2
[6] = system: Liver; test: Biodistribution in overnight fasted Sprague-Dawley rat liver organic fraction at 0.7 to 1.4 MBq, iv at 120 mins by Folch-type extraction method; type: ADME, organism-based; settings: in vivo, 2 h; how it was run: as §2
[7] = system: Kidney; test: Drug uptake in overnight fasted Sprague-Dawley rat kidney at 0.7 to 1.4 MBq, iv at 120 mins; type: ADME, organism-based; settings: in vivo, 2 h; how it was run: as §1
[8] = system: Bone; test: Drug uptake in overnight fasted Sprague-Dawley rat bone at 0.7 to 1.4 MBq, iv preincubated with POCA for 2 hrs before compound administration measured at 120 mins post treatment; type: ADME, organism-based, Bone element; settings: in vivo; how it was run: as §3
[9] = system: Liver; test: Drug uptake in overnight fasted Sprague-Dawley rat liver at 0.7 to 1.4 MBq, iv at 30 mins; type: ADME, organism-based; settings: in vivo, 0.5 h; how it was run: as §1
[10] = system: Liver; test: Biodistribution in overnight fasted Sprague-Dawley rat liver pellet fraction at 0.7 to 1.4 MBq, iv at 30 mins by Folch-type extraction method; type: ADME, organism-based; settings: in vivo, 0.5 h; how it was run: as §2
[11] = system: Kidney; test: Drug uptake in overnight fasted Sprague-Dawley rat kidney at 0.7 to 1.4 MBq, iv preincubated with POCA for 2 hrs before compound administration measured at 120 mins post treatment; type: ADME, organism-based; settings: in vivo; how it was run: as §1
[12] = system: Muscle tissue; test: Biodistribution in overnight fasted Sprague-Dawley rat muscle aqueous fraction at 0.7 to 1.4 MBq, iv preincubated with POCA for 2 hrs before compound administration measured at 120 mins post treatment by Folch-type extraction method; type: ADME, organism-based; settings: in vivo; how it was run: as §2
[13] = system: Liver; test: Biodistribution in overnight fasted Sprague-Dawley rat liver aqueous fraction at 0.7 to 1.4 MBq, iv at 30 mins by Folch-type extraction method; type: ADME, organism-based; settings: in vivo, 0.5 h; how it was run: as §2
[14] = system: Muscle tissue; test: Drug uptake in overnight fasted Sprague-Dawley rat muscle at 0.7 to 1.4 MBq, iv at 30 mins; type: ADME, organism-based; settings: in vivo, 0.5 h; how it was run: as §1
[15] = system: Liver; test: Drug uptake in overnight fasted Sprague-Dawley rat liver at 0.7 to 1.4 MBq, iv at 120 mins; type: ADME, organism-based; settings: in vivo, 2 h; how it was run: as §1
[16] = system: Heart; test: Drug uptake in overnight fasted Sprague-Dawley rat heart at 0.7 to 1.4 MBq, iv at 120 mins; type: ADME, organism-based; settings: in vivo, 2 h; how it was run: as §3
[17] = system: Liver; test: Drug uptake in overnight fasted Sprague-Dawley rat liver at 0.7 to 1.4 MBq, iv preincubated with POCA for 2 hrs before compound administration measured at 120 mins post treatment; type: ADME, organism-based; settings: in vivo; how it was run: as §1
[18] = system: Lung; test: Drug uptake in overnight fasted Sprague-Dawley rat lung at 0.7 to 1.4 MBq, iv preincubated with POCA for 2 hrs before compound administration measured at 120 mins post treatment; type: ADME, organism-based; settings: in vivo; how it was run: as §1
[19] = system: Heart; test: Drug uptake in overnight fasted Sprague-Dawley rat heart at 0.7 to 1.4 MBq, iv preincubated with POCA for 2 hrs before compound administration measured at 30 mins post treatment; type: ADME, organism-based; settings: in vivo, 0.5 h; how it was run: as §1
[20] = system: Lung; test: Drug uptake in overnight fasted Sprague-Dawley rat lung at 0.7 to 1.4 MBq, iv at 120 mins; type: ADME, organism-based; settings: in vivo, 2 h; how it was run: as §1
[21] = system: Liver; test: Drug uptake in overnight fasted Sprague-Dawley rat liver at 9 to 11 MBq, iv at 5 mins by microPET analysis; type: ADME, organism-based; settings: in vivo; how it was run: as §4
[22] = system: Heart; test: Biodistribution in overnight fasted Sprague-Dawley rat heart organic fraction at 0.7 to 1.4 MBq, iv at 30 mins by Folch-type extraction method; type: ADME, organism-based; settings: in vivo, 0.5 h; how it was run: as §2
[23] = system: Heart; test: Biodistribution in overnight fasted Sprague-Dawley rat heart pellet fraction at 0.7 to 1.4 MBq, iv at 30 mins by Folch-type extraction method; type: ADME, organism-based; settings: in vivo, 0.5 h; how it was run: as §2
[24] = system: Bone; test: Drug uptake in overnight fasted Sprague-Dawley rat bone at 0.7 to 1.4 MBq, iv at 30 mins; type: ADME, organism-based, Bone element; settings: in vivo, 0.5 h; how it was run: as §3
[25] = system: Muscle tissue; test: Biodistribution in overnight fasted Sprague-Dawley rat muscle aqueous fraction at 0.7 to 1.4 MBq, iv preincubated with POCA for 2 hrs before compound administration measured at 30 mins post treatment by Folch-type extraction method; type: ADME, organism-based; settings: in vivo, 0.5 h; how it was run: as §2
[26] = system: Lung; test: Drug uptake in overnight fasted Sprague-Dawley rat lung at 0.7 to 1.4 MBq, iv at 30 mins; type: ADME, organism-based; settings: in vivo, 0.5 h; how it was run: as §1
[27] = system: Bone; test: Drug uptake in overnight fasted Sprague-Dawley rat bone at 0.7 to 1.4 MBq, iv preincubated with POCA for 2 hrs before compound administration measured at 30 mins post treatment; type: ADME, organism-based, Bone element; settings: in vivo, 0.5 h; how it was run: as §3
[28] = system: Muscle tissue; test: Biodistribution in overnight fasted Sprague-Dawley rat muscle organic fraction at 0.7 to 1.4 MBq, iv preincubated with POCA for 2 hrs before compound administration measured at 30 mins post treatment by Folch-type extraction method; type: ADME, organism-based; settings: in vivo, 0.5 h; how it was run: as §2
[29] = system: Kidney; test: Drug uptake in overnight fasted Sprague-Dawley rat kidney at 0.7 to 1.4 MBq, iv preincubated with POCA for 2 hrs before compound administration measured at 30 mins post treatment; type: ADME, organism-based; settings: in vivo, 0.5 h; how it was run: as §1
[30] = system: Heart; test: Biodistribution in overnight fasted Sprague-Dawley rat heart aqueous fraction at 0.7 to 1.4 MBq, iv at 120 mins by Folch-type extraction method; type: ADME, organism-based; settings: in vivo, 2 h; how it was run: as §2
[31] = system: Muscle tissue; test: Biodistribution in overnight fasted Sprague-Dawley rat muscle aqueous fraction at 0.7 to 1.4 MBq, iv at 30 mins by Folch-type extraction method; type: ADME, organism-based; settings: in vivo, 0.5 h; how it was run: as §2

SMILES	Drug uptake [1]	Drug uptake [2]	Drug uptake [3]	Drug uptake [4]	Drug uptake [5]	Drug uptake [6]	Drug uptake [7]	Drug uptake [8]	Drug uptake [9]	Drug uptake [10]	Drug uptake [11]	Drug uptake [12]	Drug uptake [13]	Drug uptake [14]	Drug uptake [15]	Drug uptake [16]	Drug uptake [17]	Drug uptake [18]	Drug uptake [19]	Drug uptake [20]	further results
O=C(O)CCCCSCCCCCCCCCCCC[18F]	0.8492 %IDKg/g	45.61%	0.2467 %IDKg/g	Active	38.95%	35.26%	0.1629 %IDKg/g	0.2104 %IDKg/g	1.126 %IDKg/g	44.72%	0.1554 %IDKg/g	9.3%	9.65%	0.039 %IDKg/g	0.7548 %IDKg/g	0.2815 %IDKg/g	0.419 %IDKg/g	0.0536 %IDKg/g	0.3331 %IDKg/g	0.0702 %IDKg/g	Drug uptake [21]: Active; Drug uptake [22]: 25.81%; Drug uptake [23]: 70.16%; Drug uptake [24]: 0.1171 %IDKg/g; Drug uptake [25]: 7.7%; Drug uptake [26]: 0.0621 %IDKg/g; Drug uptake [27]: 0.1037 %IDKg/g; Drug uptake [28]: 43.43%; Drug uptake [29]: 0.3441 %IDKg/g; Drug uptake [30]: 4.03%; Drug uptake [31]: 16.49%
O=C(O)CCSCCCCCCCCCCCCCC[18F]	0.4064 %IDKg/g	51.66%	0.2934 %IDKg/g	Active	32.22%	55.69%	0.0726 %IDKg/g	0.4042 %IDKg/g	0.6292 %IDKg/g	32.97%	0.0947 %IDKg/g	9.12%	15.36%	0.0303 %IDKg/g	0.3759 %IDKg/g	0.2144 %IDKg/g	0.1341 %IDKg/g	0.0244 %IDKg/g	0.1814 %IDKg/g	0.0339 %IDKg/g	Drug uptake [21]: Active; Drug uptake [22]: 17.29%; Drug uptake [23]: 78.72%; Drug uptake [24]: 0.2309 %IDKg/g; Drug uptake [25]: 25.8%; Drug uptake [26]: 0.0755 %IDKg/g; Drug uptake [27]: 0.2289 %IDKg/g; Drug uptake [28]: 47.15%; Drug uptake [29]: 0.235 %IDKg/g; Drug uptake [30]: 2.39%; Drug uptake [31]: 28.99%
